Source: ChEMBL document CHEMBL1138683 (J Med Chem, 2004)

Experiments:
[1] = Anti convulsant activity administered intra peritoneally to mouse for toxicity at 0.5 hr with dose of 30 mg/kg; 0/4= No of animals exhibiting toxicity /No of animals tested; assay type: organism-based; design: dose 30 mg/kg; settings: in vivo, ip
[2] = system: Rattus norvegicus; test: Quantitative Anticonvulsant activity administered orally to rat for protective index in subcutaneous metrazol test; assay type: functional
In short: (§1)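 Oral dosing in rats with compound dissolved or suspended in 0.5% methylcellulose (0.04 mL per 10 g body weight). […] Protective index taken as TD50/ED50 for each test.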

[3] = system: Mus musculus; test: Quantitative Anticonvulsant activity administered intraperitoneally to mouse for protective index in maximal electro shock test;TD50/ED50; assay type: functional
In short: (§2)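 Mice dosed intraperitoneally with compound dissolved or suspended in 0.5% methylcellulose (0.01 mL per gram body weight). […] Protective index calculated as TD50/ED50 for each seizure test.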

[4] = Anti convulsant activity administered intra peritoneally to mouse for toxicity at 0.5 hr with dose of 100 mg/kg; 0/8= No of animals exhibiting toxicity /No of animals tested; assay type: organism-based; design: dose 100 mg/kg; settings: in vivo, ip
[5] = Anti convulsant activity administered intra peritoneally to mouse for toxicity at 0.5 hr with dose of 300 mg/kg; 0/4= No of animals exhibiting toxicity /No of animals tested; assay type: organism-based; design: dose 300 mg/kg; settings: in vivo, ip
[6] = system: Mus musculus; test: Anti convulsant activity administered intra peritoneally to mouse for subcutaneous metrazol test at 4 hr after the drug administered with dose of 30 mg/kg; 0/1= No of animals protected /No of animals tested; assay type: functional; settings: route intraperitoneal
[7] = system: Rattus norvegicus; test: Quantitative Anticonvulsant activity administered orally to rat at maximal electro shock test; the interval in parenthesis stands for 95% confidence interval; assay type: functional; settings: po; in short: as §1
[8] = system: Rattus norvegicus; test: Anticonvulsant activity after oral administration of 30 mg/kg dose after 15 min in rats;+means 25% of the animals protected; assay type: functional, organism-based; design: dose 30 mg/kg
In short: (§3)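 Oral dosing of rats at a single dose, compound dissolved or suspended in 0.5% methylcellulose. Protection in the MES or scMet test checked 15 min, 30 min, 1 h, 2 h and 4 h after dosing. Scored as 25/50/75/100% of animals protected (+ to ++++), – for none.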

[9] = Quantitative Anticonvulsant activity administered intraperitoneally to mouse for toxicity; settings: in vivo, ip; in short: as §2
[10] = system: Rattus norvegicus; test: Anticonvulsant activity after oral administration of 30 mg/kg dose after 4 hr in rats; + means 25% of the animals protected; assay type: functional, organism-based; design: dose 30 mg/kg; in short: as §3
[11] = system: Rattus norvegicus; test: Anticonvulsant activity after oral administration of 30 mg/kg dose after 2 hr in rats; ++++ means 100% of the animals protected; assay type: functional, organism-based; design: dose 30 mg/kg; in short: as §3
[12] = system: Mus musculus; test: Quantitative Anticonvulsant activity administered intraperitoneally to mouse for maximal electro shock test; The interval in parenthesis stands for 95% confidence interval; assay type: functional; settings: ip; in short: as §2
[13] = system: Mus musculus; test: Anti convulsant activity administered intra peritoneally to mouse at maximal electroshock test at 4 hr after the drug administered with dose of 300 mg/kg; 1/1= No of animals protected /No of animals tested; assay type: functional
[14] = system: Rattus norvegicus; test: Quantitative Anticonvulsant activity administered orally to rat for subcutaneous metrazol test; assay type: functional; in short: as §1
[15] = system: Mus musculus; test: Anti convulsant activity administered intra peritoneally to mouse at maximal electroshock test at 4 hr after the drug administered with dose of 100 mg/kg; 0/3= No of animals protected /No of animals tested; assay type: functional
[16] = system: Mus musculus; test: Anti convulsant activity administered intra peritoneally to mouse for subcutaneous metrazol test at 0.5 hr with dose of 30 mg/kg; 0/1= No of animals protected /No of animals tested; assay type: functional
[17] = system: Rattus norvegicus; test: Anticonvulsant activity after oral administration of 30 mg/kg dose after 1 hr in rats; +++ means 75% of the animals protected; assay type: functional, organism-based; design: dose 30 mg/kg; in short: as §3
[18] = system: Mus musculus; test: Anti convulsant activity administered intra peritoneally to mouse at maximal electroshock test at 0.5 hr after the drug administered with dose of 300 mg/kg; 1/1= No of animals protected /No of animals tested; assay type: functional
[19] = system: Rattus norvegicus; test: Anticonvulsant activity after oral administration of 50 mg/kg dose after 30 min in rats; ++ means 50% of the animals protected; assay type: functional, organism-based; design: dose 50 mg/kg
In short: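 Rats dosed orally with compound dissolved or suspended in 0.5% methylcellulose (0.04 mL per 10 g body weight). Anticonvulsant protection (MES or scMet) and toxicity scored at 15 min, 30 min, 1 h, 2 h and 4 h after dosing. Graded in steps of 25% of animals protected or showing toxicity.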

[20] = system: Rattus norvegicus; test: Anticonvulsant activity after oral administration of 50 mg/kg dose after 15 min in rats; +++ means 75% of the animals protected; assay type: functional, organism-based; design: dose 50 mg/kg; in short: as §3
[21] = Anti convulsant activity administered intra peritoneally to mouse for toxicity at 4 hr with dose of 100 mg/kg; 0/4= No of animals exhibiting toxicity /No of animals tested; assay type: organism-based; design: dose 100 mg/kg; settings: in vivo, ip
[22] = Anti convulsant activity administered intra peritoneally to mouse for toxicity at 4 hr with dose of 300 mg/kg; 1/2= No of animals exhibiting toxicity /No of animals tested; assay type: organism-based; design: dose 300 mg/kg; settings: in vivo, ip
[23] = system: Mus musculus; test: Quantitative Anticonvulsant activity administered intraperitoneally to mouse for protective index in subcutaneous metrazol test; assay type: functional; in short: as §2
[24] = system: Mus musculus; test: Anti convulsant activity administered intra peritoneally to mouse at maximal electroshock test at 0.5 hr after the drug administered with dose of 100 mg/kg; 3/3= No of animals protected /No of animals tested; assay type: functional
[25] = system: Mus musculus; test: Anti convulsant activity administered intra peritoneally to mouse at maximal electroshock test at 0.5 h after the drug administered with dose of 30 mg/kg; 0/1= No of animals protected /No of animals tested; assay type: functional
[26] = system: Mus musculus; test: Anti convulsant activity administered intra peritoneally to mouse at maximal electroshock test at 4 hr after the drug administered with dose of 100 mg/kg; 0/1= No of animals protected /No of animals tested; assay type: functional
[27] = system: Mus musculus; test: Anti convulsant activity administered intra peritoneally to mouse at maximal electroshock test at 4 hr after the drug administered with dose of 30 mg/kg; 0/1= No of animals protected /No of animals tested; assay type: functional
[28] = system: Rattus norvegicus; test: Quantitative Anticonvulsant activity administered orally to rat for protective index in maximal electro shock test;TD50/ED50; assay type: functional; in short: as §1
[29] = system: Mus musculus; test: Anti convulsant activity administered intra peritoneally to mouse for subcutaneous metrazol test at 0.5 h with dose of 300 mg/kg; 0/1= No of animals protected /No of animals tested; assay type: functional
[30] = system: Mus musculus; test: Anti convulsant activity administered intra peritoneally to mouse for subcutaneous metrazol test at 4 hr after the drug administered with dose of 100 mg/kg; 0/1= No of animals protected /No of animals tested; assay type: functional
[31] = system: Mus musculus; test: Anticonvulsant activity administered intraperitoneally to mouse for toxicity at 4 hr with dose of 30 mg/kg; assay type: functional; settings: route intraperitoneal
In short: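 Mice given compound i.p. at 30, 100 or 300 mg/kg, dissolved or suspended in 0.5% methylcellulose. Toxicity scored 0.5 h and 4 h after dosing, recorded as number of animals showing toxicity per number tested.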

[32] = system: Rattus norvegicus; test: Anticonvulsant activity after oral administration of 30 mg/kg dose after 30 min in rats; ++ means 50% of the animals protected; assay type: functional, organism-based; design: dose 30 mg/kg; in short: as §3
[33] = system: Mus musculus; test: Anti convulsant activity administered intra peritoneally to mouse for subcutaneous metrazol test at 4 hr with dose of 300 mg/kg; 3/5= No of animals protected /No of animals tested; assay type: functional

## CC1(C)C(C(=O)NC(N)=O)C1(C)C [2,2,3,3-TETRAMETHYLCYCLOPROPANECARBONYLUREA]
[1]
  Toxicity: 0
[2]
  Activity: 5.9
[3]
  Ratio: 1.9
[4]
  Toxicity: 0
[5]
  Toxicity: 0
[6]
  Activity: 0
[7]
  ED50: 29 mg/kg
[8]
  Activity: 100% of the animals protected
[9]
  TD50: 168 mg/kg
[10]
  Activity: 100% of the animals protected
[11]
  Activity: 100% of the animals protected
[12]
  ED50: 90 mg/kg
[13]
  Activity: 1
[14]
  ED50: 92 mg/kg
[15]
  Activity: 0
[16]
  Activity: 0
[17]
  Activity: 100% of the animals protected
[18]
  Activity: 1
[19]
  Activity: 100% of the animals protected
[20]
  Anticonvulsant Activity: 75% of the animals protected
[21]
  Toxicity: 0
[22]
  Toxicity: 1
[23]
  Anticonvulsant: 1.6
[24]
  Activity: 3
[25]
  Activity: 0
[26]
  Activity: 0
[27]
  Activity: 0
[28]
  Ratio: 18.5
[29]
  Activity: 0
[30]
  Activity: 0
[31]
  Toxicity: 0
[32]
  Activity: 100% of the animals protected
[33]
  Activity: 3
